Experimental data published in ChEMBL document CHEMBL1125498, “N-methylated analogs of Ac[Nle28,31]CCK(26-33): synthesis, activity, and receptor selectivity” (J Med Chem, 1992).
Where a SMILES comes first, the peptide text is derived from it. [ ]: non-standard residue; d: D form. sY = N[C@@H](Cc1ccc(OS(=O)(=O)O)cc1)C(=O)O; Nle = CCCC[C@H](N)C(=O)O

Columns and labels:
[1] = molecular target: T1, Cholecystokinin receptor type A (Cavia porcellus, UniProt Q63931); assay: In vitro smooth muscle contraction activity in guinea pig gall bladder cholecystokinin type A receptor; format: functional, tissue-based
T1 sequence (Q63931 whole entry): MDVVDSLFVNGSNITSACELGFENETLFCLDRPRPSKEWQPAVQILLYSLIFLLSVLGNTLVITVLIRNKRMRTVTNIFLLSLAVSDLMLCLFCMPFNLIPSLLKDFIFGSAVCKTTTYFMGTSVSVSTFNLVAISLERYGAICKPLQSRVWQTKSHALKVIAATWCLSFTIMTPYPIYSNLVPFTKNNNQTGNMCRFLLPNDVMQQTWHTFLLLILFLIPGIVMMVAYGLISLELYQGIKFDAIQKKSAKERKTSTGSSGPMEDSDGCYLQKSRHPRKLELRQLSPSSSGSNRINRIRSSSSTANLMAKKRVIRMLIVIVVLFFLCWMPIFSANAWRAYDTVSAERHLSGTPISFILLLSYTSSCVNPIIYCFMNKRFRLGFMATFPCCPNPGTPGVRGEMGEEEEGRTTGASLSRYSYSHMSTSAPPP
How it was run: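 Isolated guinea pig tissue strips, equilibrated 90 min with periodic tension readjustment and bath changes. Isometric force recorded. Cumulative-free concentration-response curves from increasing peptide concentrations, strips washed three times with 5–15-min intervals between doses. Carbachol test dose (100 nM) measured before, during and after as control. EC50 from curves; points in duplicate, mean ± SEM of at least three experiments.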

Cavia porcellus [2] = species on record: Cavia porcellus; assay: Relative Potency(RP %) (EC50) was calculated by using smooth muscle contraction assay in guinea pig stomach with relative to Ac[Nle28,31]CCK(26-33)(EC50); format: functional, Muscle tissue
How it was run: (§1)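 Same isolated guinea pig tissue contraction set-up: 90 min equilibration, isometric force, increasing peptide concentrations with three washes at 5–15-min intervals, 100 nM carbachol control.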

[3] = molecular target: Gastrin/cholecystokinin type B receptor (Cavia porcellus); assay: In vitro smooth muscle contraction activity in guinea pig stomach consisting of CCK/gastrin receptor subtype
Cavia porcellus [4] = species on record: Cavia porcellus; assay: Relative Potency(RP %) (EC50) was calculated by using smooth muscle contraction assay in guinea pig ileum with relative to Ac[Nle28,31]CCK(26-33)(EC50); format: functional; how it was run: as §1
[5] = molecular target: Cholecystokinin receptor (Cavia porcellus); assay: In vitro smooth muscle contraction activity in guinea pig ileum consists of two or three CCK receptor subtypes
Cavia porcellus [6] = species on record: Cavia porcellus; assay: Relative Potency(RP %) (EC50) was calculated by using smooth muscle contraction assay in guinea pig gallbladder with relative to Ac[Nle28,31]CCK(26-33)(EC50); format: functional, Muscle tissue; how it was run: as §1

Row | SMILES | EC50 [1] | Relative Potency (Cavia porcellus [2]) | EC50 [3] | Relative Potency (Cavia porcellus [4]) | EC50 [5] | Relative Potency (Cavia porcellus [6])
1 | CCCC[C@H](NC(=O)[C@H](Cc1ccc(OS(=O)(=O)O)cc1)NC(=O)[C@H](CC(=O)O)NC(C)=O)C(=O)NCC(=O)N[C@@H](Cc1c[nH]c2ccccc12)C(=O)N[C@@H](CCCC)C(=O)N(C)[C@@H](CC(=O)O)C(=O)N[C@@H](Cc1ccccc1)C(N)=O | 2 nM | – | – | – | – | –
2 | CCCC[C@H](NC(=O)[C@H](Cc1ccc(OS(=O)(=O)O)cc1)NC(=O)[C@H](CC(=O)O)NC(C)=O)C(=O)NCC(=O)N[C@@H](Cc1c[nH]c2ccccc12)C(=O)N[C@@H](CCCC)C(=O)N[C@@H](CC(=O)O)C(=O)N(C)[C@@H](Cc1ccccc1)C(N)=O | 3 nM | – | – | – | – | –
3 | CCCC[C@H](NC(=O)[C@H](Cc1ccc(OS(=O)(=O)O)cc1)NC(=O)[C@H](CC(=O)O)NC(C)=O)C(=O)NCC(=O)N[C@@H](Cc1c[nH]c2ccccc12)C(=O)N(C)[C@@H](CCCC)C(=O)N[C@@H](CC(=O)O)C(=O)N[C@@H](Cc1ccccc1)C(N)=O | 20 nM | 10 | 140 nM | 4 | 37 nM | 6
4 | CCCC[C@H](NC(=O)[C@H](Cc1ccc(OS(=O)(=O)O)cc1)NC(=O)[C@H](CC(=O)O)NC(C)=O)C(=O)NCC(=O)N(C)[C@@H](Cc1c[nH]c2ccccc12)C(=O)N[C@@H](CCCC)C(=O)N[C@@H](CC(=O)O)C(=O)N[C@@H](Cc1ccccc1)C(N)=O | 53 nM | – | – | – | – | –
5 | CCCC[C@H](NC(=O)[C@H](Cc1c[nH]c2ccccc12)NC(=O)CN(C)C(=O)[C@H](CCCC)NC(=O)[C@H](Cc1ccc(OS(=O)(=O)O)cc1)NC(=O)[C@H](CC(=O)O)NC(C)=O)C(=O)N[C@@H](CC(=O)O)C(=O)N[C@@H](Cc1ccccc1)C(N)=O | 0.1 nM | – | – | – | – | –
6 | CCCC[C@H](NC(=O)[C@H](Cc1ccc(OS(=O)(=O)O)cc1)NC(=O)[C@H](CC(=O)O)NC(C)=O)C(=O)NCC(=O)N[C@@H](Cc1c[nH]c2ccccc12)C(=O)N[C@@H](CCCC)C(=O)N[C@@H](CC(=O)O)C(=O)N[C@@H](Cc1ccccc1)C(N)=O | 1.2 nM | – | – | – | – | –
7 | CCCC[C@H](NC(=O)[C@H](Cc1c[nH]c2ccccc12)NC(=O)CNC(=O)[C@H](CCCC)NC(=O)[C@H](Cc1ccc(OS(=O)(=O)O)cc1)N(C)C(=O)[C@H](CC(=O)O)NC(C)=O)C(=O)N[C@@H](CC(=O)O)C(=O)N[C@@H](Cc1ccccc1)C(N)=O | 1.4 nM | – | – | – | – | –
8 | CCCC[C@H](NC(=O)[C@H](Cc1c[nH]c2ccccc12)NC(=O)[C@@H]1CCCN1C(=O)[C@H](CCCC)NC(=O)[C@H](Cc1ccc(OS(=O)(=O)O)cc1)NC(=O)[C@H](CC(=O)O)NC(C)=O)C(=O)N[C@@H](CC(=O)O)C(=O)N[C@@H](Cc1ccccc1)C(N)=O (Ac-D[sY][Nle]PW[Nle]DF-NH2) | 60 nM | 25 | 54 nM | 1.3 | 104 nM | 2
